Experimental data from ChEMBL document CHEMBL5532690, “Antitubercular activity of 2-mercaptobenzothiazole derivatives targeting Mycobacterium tuberculosis type II NADH dehydrogenase” (RSC Med Chem, 2024).
Values after ≈ are worked out from the molar mass of the structure shown.

Legend:
[1] = test system: Mycobacterium tuberculosis variant bovis; experiment: Antitubercular activity against Mycobacterium bovis BCG measured after 10 days by liquid broth microdilution assay; type: functional; conditions: 240 h, time 10 day
Procedure, shortened: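 Broth microdilution in 7H9 with 0.2% glycerol, 0.05% Tween 80 and 10% ADS. Mid-log cultures (OD600 0.4–0.6) were diluted to OD600 0.005 (1.0 × 10^6 CFU ml−1) and added to two-fold serial compound dilutions. Plates were incubated at 37 °C for 10 days and read visually. MIC was the lowest concentration with no turbidity.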

[2] = test system: Mycobacterium tuberculosis variant bovis; experiment: Antitubercular activity against Mycobacterium bovis BCG assessed as inhibition of intracellular ATP synthesis incubated for 24 hrs by BacTiter-Glo microbial cell viability assay; type: functional, organism-based
Procedure, shortened: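 Mid-log cultures were adjusted to OD600 0.05 and exposed to compounds at 37 °C for 24 h. BacTiter-Glo reagent was then added for 12 min and luminescence was read. H37Ra and BCG were grown in 7H9 with glycerol, Tween 80 and ADS. mc2 6230 was grown with tyloxapol plus methionine, leucine, arginine and pantothenate. Values are the mean of triplicates.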

Row | SMILES | MIC90 [1] [µg/mL] | IC50 [2] [µg/mL]
1 | O=C(CSc1nc2ccc(OC(F)(F)F)cc2s1)NC1CCCCC1 | 128 (≈ 328 µM) | 30.4 (≈ 77.9 µM)
2 | O=C(CSc1nc2c(Br)cc(C(F)(F)F)cc2s1)NC1CCCCC1 | 64 (≈ 141 µM) | 39.8 (≈ 87.9 µM)
3 | O=C(CSc1nc2ccccc2s1)NC1CCCCC1 | 64 (≈ 209 µM) | 33.2 (≈ 108 µM)
4 | O=C(CSc1nc2c(Br)cc(OC(F)(F)F)cc2s1)NC1CCCCC1 | 128 (≈ 273 µM) | 40.8 (≈ 86.9 µM)
5 | O=C(CSc1nc2ccc([N+](=O)[O-])cc2s1)NC1CCCCC1 | 32 (≈ 91.1 µM) | 34.4 (≈ 98 µM)
6 | C=C(C)[C@H]1Cc2c(ccc3c2O[C@@H]2COc4cc(OC)c(OC)cc4[C@@H]2C3=O)O1 [ROTENONE] | > 64 | 
7 | CO[C@H]1/C=C/O[C@@]2(C)Oc3c(C)c(O)c4c(O)c(c(/C=N/N5CCN(C)CC5)c(O)c4c3C2=O)NC(=O)/C(C)=C\C=C\[C@H](C)[C@H](O)[C@@H](C)[C@@H](O)[C@@H](C)[C@H](OC(C)=O)[C@@H]1C [RIFAMPIN] | 0.03 (≈ 0.0365 µM) | 
8 | O=C(CSc1nc2ccc(C(F)(F)F)cc2s1)NC1CCCCC1 | 128 (≈ 342 µM) | 19.7 (≈ 52.6 µM)
9 | O=C(CSc1nc2ccc(F)cc2s1)NC1CCCCC1 | 8 (≈ 24.7 µM) | 19.7 (≈ 60.6 µM)
10 | CC(C)c1ccc2nc(SCC(=O)NC3CCCCC3)sc2c1 | 4 (≈ 11.5 µM) | 9.89 (≈ 28.4 µM)
11 | CC(C)/N=c1\cc2n(-c3ccc(Cl)cc3)c3ccccc3nc-2cc1Nc1ccc(Cl)cc1 [CLOFAZIMINE] | 0.25 (≈ 0.528 µM) | 
12 | NNC(=O)c1ccncc1 [ISONIAZID] | 0.06 (≈ 0.438 µM) | 
13 | O=C(CSc1nc2ccc(Br)cc2s1)NC1CCCCC1 | 128 (≈ 332 µM) | 31.8 (≈ 82.4 µM)
14 | O=C(CSc1nc2ccc(Cl)cc2s1)NC1CCCCC1 | 64 (≈ 188 µM) | 32.9 (≈ 96.4 µM)
15 | O=C(CSc1nc2ccccc2c(=O)[nH]1)NC1CCCCC1 | 1 (≈ 3.15 µM) | 4.99 (≈ 15.7 µM)
16 | O=C(CSc1nc2c(Br)cc(F)cc2s1)NC1CCCCC1 | 4 (≈ 9.92 µM) | 13.5 (≈ 33.5 µM)
17 | Cc1ccc2nc(SCC(=O)NC3CCCCC3)sc2c1 | 16 (≈ 49.9 µM) | 14.4 (≈ 44.9 µM)
18 | Cc1cc(C)c2nc(SCC(=O)NC3CCCCC3)sc2c1 | 4 (≈ 12 µM) | 13.4 (≈ 40.2 µM)
19 | O=C(CSc1nc2c(ccc3ccccc32)s1)NC1CCCCC1 | 64 (≈ 180 µM) | 38 (≈ 106 µM)
